From PubChem BioAssay
This is one part of a sample in which hits are shown more often than they occur.
bCat KO growth = primary screen for growth suppressors in beta-catenin knockout HCT116 cells (colon tumor, human); AID 818, 2007; viability, % at 10 µM; 1.5% of 140,000 active; HCT116 beta-catenin knockout viability, CellTiter-Glo, 60 h; stronger effect = lower value;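 active = viability at or under a set limit, the compound median less 4 SD, cut at about 6% in these data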;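 note: 0% = Hyamine 1622 control at 20 µM and 100% = untreated cell control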
HCT116 PTEN-null = growth suppression of PTEN-null HCT116, primary screen, cell-based, CellTiter-Glo. HCT116 PTEN-null viability, 60 h; stronger effect = lower value. viability, % at 10 µM. 1.2% of 140,000 active. AID 827, 2007;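 active = viability at or below a set limit, 4 SD under the median of all tested compounds, cut at about 3.7% in these data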;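 note: PTEN knockout HCT116 line with beta catenin targeted HCT116 as companion control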
PTK2B oligo ant = antagonists of Pyk2 self-association, primary screen, Q293 cells, FERM NanoBiT luminescence, HTS; 0.83% of 99,000 active; z-score (the deposit names both 25 µM and 10 µM); Protein-tyrosine kinase 2-beta (Homo sapiens), Q14289; stronger effect = lower value;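 active = Z-score of -3 or lower, scaled per plate to the spread of control and sample wells; inactive = z-score above -3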;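 note: negative z-score means lost luminescence so less FERM oligomerization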
Target sequence (Q14289 whole entry, looked up): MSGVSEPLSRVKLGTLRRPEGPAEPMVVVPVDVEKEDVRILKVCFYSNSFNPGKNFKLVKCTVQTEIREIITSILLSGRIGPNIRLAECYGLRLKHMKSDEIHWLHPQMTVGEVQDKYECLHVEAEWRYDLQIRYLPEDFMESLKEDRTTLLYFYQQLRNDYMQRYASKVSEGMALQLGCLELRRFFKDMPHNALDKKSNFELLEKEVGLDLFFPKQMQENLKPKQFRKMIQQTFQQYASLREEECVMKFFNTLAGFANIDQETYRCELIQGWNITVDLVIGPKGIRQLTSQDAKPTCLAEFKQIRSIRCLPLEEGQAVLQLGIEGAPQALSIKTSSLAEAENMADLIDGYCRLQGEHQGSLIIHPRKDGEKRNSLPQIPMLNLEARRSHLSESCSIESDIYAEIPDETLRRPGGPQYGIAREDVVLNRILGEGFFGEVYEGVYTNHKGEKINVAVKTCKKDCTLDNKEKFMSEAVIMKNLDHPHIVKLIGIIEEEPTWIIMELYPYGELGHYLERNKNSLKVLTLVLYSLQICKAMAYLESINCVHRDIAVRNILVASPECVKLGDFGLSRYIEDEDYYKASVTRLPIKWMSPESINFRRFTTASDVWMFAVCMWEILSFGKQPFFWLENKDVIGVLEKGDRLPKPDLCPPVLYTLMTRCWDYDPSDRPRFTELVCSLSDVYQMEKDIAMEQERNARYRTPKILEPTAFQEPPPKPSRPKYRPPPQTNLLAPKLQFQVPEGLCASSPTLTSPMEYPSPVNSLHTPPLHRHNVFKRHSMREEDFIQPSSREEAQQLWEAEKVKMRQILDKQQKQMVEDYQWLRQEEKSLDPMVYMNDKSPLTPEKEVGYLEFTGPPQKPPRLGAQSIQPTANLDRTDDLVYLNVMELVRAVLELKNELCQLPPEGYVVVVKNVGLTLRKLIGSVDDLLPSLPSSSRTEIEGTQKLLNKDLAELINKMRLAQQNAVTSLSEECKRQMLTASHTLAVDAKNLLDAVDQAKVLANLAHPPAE
Fibroblast inh = antiproliferative effect on LL 47 fibroblasts – human, LL 47 cells, CellTiter-Glo luminescence, primary screen; LL 47 human lung fibroblast viability, ATP luminescence; stronger effect = lower value; 1.1% of 85,000 active; AID 719, 2007; viability, % at 10 µM;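 active = viability at or below 50% in the single dose screen; inactive = viability above 50%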;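 note: compound exposure lasted 72 h before the ATP readout; 100% = median luminescence of untreated cell-only wells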
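Test system: LL 47 human lung fibroblasts / Quantity: 1,150 cells in each well / Medium: IMEM growth medium with 15% fetal bovine serum / Incubation: 72 h compound exposure at 37 °C after overnight plating / Detection: CellTiter-Glo luminescence measuring cellular ATP / Read-out: % viability versus median cells-only luminescence / Benchmarks: cell-only wells, no compound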
HUVEC prolif 384 = inhibitors of HUVEC proliferation, primary screen, cell-based, 384-well | CellTiter-Glo luminescence, 72 h; stronger effect = lower value | viability, % at 10 µM (by protocol) | 1.1% of 86,000 active | AID 648, 2007;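 active = viability at or below 30%; inactive = viability above 30%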;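 note: 100% = median luminescence of DMSO-only cell control wells on each plate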
H69AR growth 86K = proliferation blockers of H69AR lung cancer cells, primary screen, cell-based, human, 86K library. 6% of 85,000 active. viability, % at 10 µM. AID 598, 2007. H69AR lung tumor viability, ATP luminescence, 72 h; stronger effect = lower value;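 active = viability at or below 40%; inactive = viability above 40%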;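 note: multidrug resistant small cell line overexpressing MRP-1 efflux transporter; 100% = mean luminescence of untreated control wells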
Active calls of the source: *.

`CCCCn1c(=N)n(CC(O)COc2ccc(C)cc2)c2ccccc21` (stereo not drawn) gave bCat KO growth 2.0*, HCT116 PTEN-null 1.7*, PTK2B oligo ant 0.6, Fibroblast inh 72, HUVEC prolif 384 83 and H69AR growth 86K 7.4*.
Screening O=C(COc1ccccc1)Nc1nc2ccccc2[nH]1 returned bCat KO growth 99, HCT116 PTEN-null 99, PTK2B oligo ant 0.91, Fibroblast inh 99, HUVEC prolif 384 102 and H69AR growth 86K 102.
Screening O=C(Nc1ccc(Cl)cc1)N(Cc1cccnc1)Cc1ccco1 returned bCat KO growth 82, HCT116 PTEN-null 87 and PTK2B oligo ant -0.76.
Cc1cccc(N2CCN(c3nc4ccc(Cl)cc4n4cnnc34)CC2)c1C was read as bCat KO growth 0.8*, HCT116 PTEN-null 1.0*, Fibroblast inh 29*, HUVEC prolif 384 14* and H69AR growth 86K 2.1*.
`O=C(CCc1nc2ccccc2s1)OCc1ccccc1F` gave bCat KO growth 94 and HCT116 PTEN-null 103.
For CC1(C)Cc2c(c(N3CCOCC3)nc3sc4c(NN)ncnc4c23)CS1 the results were bCat KO growth 2.8*, HCT116 PTEN-null 4, PTK2B oligo ant -1.3, Fibroblast inh 17*, HUVEC prolif 384 6.3* and H69AR growth 86K 46.
Cc1nnc(NC(=O)c2ccc(S(=O)(=O)N(C)Cc3ccccc3)cc2)o1 was read as bCat KO growth 38, HCT116 PTEN-null 34, PTK2B oligo ant -1.5, Fibroblast inh 97, HUVEC prolif 384 85 and H69AR growth 86K 24*.
Screening O=C(CSc1nnc(-c2ccccn2)n1Cc1ccccc1)Nc1ccc2c(c1)OCO2 returned bCat KO growth 93, HCT116 PTEN-null 97, PTK2B oligo ant -1.2, Fibroblast inh 99, HUVEC prolif 384 54 and H69AR growth 86K 14*.
For COc1ccc(C(NC(=O)c2c(F)c(F)c(F)c(F)c2F)c2ccccc2)cc1 (stereo not drawn) the results were bCat KO growth 1.3* and HCT116 PTEN-null 1.7*.
CC(C)CC(NC(=O)CCl)c1ccccc1 (stereo not drawn) was read as bCat KO growth 57 and HCT116 PTEN-null 62.
`CN(C(=O)c1cccc(Nc2ccc(-c3ccc4c(c3)OCCO4)nn2)c1)C1CCCCC1` gave bCat KO growth 52, HCT116 PTEN-null 41, PTK2B oligo ant -3.6*, Fibroblast inh 107, HUVEC prolif 384 51 and H69AR growth 86K 17*.
Screening Nc1ccc(-c2ccc(N)cc2C(F)(F)F)c(C(F)(F)F)c1 returned bCat KO growth 84, HCT116 PTEN-null 94, PTK2B oligo ant -3.1*, Fibroblast inh 105, HUVEC prolif 384 105 and H69AR growth 86K 71.
For Oc1ccccc1-c1nnc(SCCN2CCOCC2)n1Cc1ccccc1 the results were bCat KO growth 2.7*, HCT116 PTEN-null 2.4*, PTK2B oligo ant -0.36, Fibroblast inh 24*, HUVEC prolif 384 88 and H69AR growth 86K 15*.
For CCN=c1sc(C(=O)OC)cc(=O)n1CC the results were bCat KO growth 104, HCT116 PTEN-null 102, PTK2B oligo ant 0.69, Fibroblast inh 89, HUVEC prolif 384 88 and H69AR growth 86K 52.
`COc1ccccc1C(=O)/C=C/c1ccc(N2CCCCC2)c([N+](=O)[O-])c1` gave bCat KO growth 1.5*, HCT116 PTEN-null 1.4* and PTK2B oligo ant -2.9.
For COC(=O)c1ccc2c(=O)n(Cc3ccc4c(c3)OCO4)c(SCC(=O)N3CCCC3)nc2c1 the results were Fibroblast inh 119, HUVEC prolif 384 88 and H69AR growth 86K 2.5*.
Screening COC(=O)c1[nH]c2ccc(Br)cc2c1NC(=O)CN1CCCc2ccccc21 returned bCat KO growth 41, HCT116 PTEN-null 48, PTK2B oligo ant -0.21, Fibroblast inh 75, HUVEC prolif 384 64 and H69AR growth 86K 21*.
Screening Cc1ccc(SCC(=O)NC(=O)NCc2ccccc2)c(C)c1 returned bCat KO growth 103 and HCT116 PTEN-null 98.
`COc1cc(CNC2CCCC2)cc(Cl)c1OCc1ccccc1Cl` gave bCat KO growth 1.2*, HCT116 PTEN-null 1.6* and PTK2B oligo ant -0.64.
CCOC(=O)C1CCN(CC(=O)Nc2cc(C)nn2-c2nc3ccccc3s2)CC1 was read as bCat KO growth 75, HCT116 PTEN-null 79, PTK2B oligo ant -0.07, Fibroblast inh 94, HUVEC prolif 384 73 and H69AR growth 86K 28*.
Screening N=c1n(CCN2CCCCC2)c2ccccc2n1CC(O)c1ccc(Cl)c(Cl)c1 (stereo not drawn) returned bCat KO growth 0.9*, HCT116 PTEN-null 1.1* and PTK2B oligo ant 0.83.
`CN1CCc2c(C#N)c(N3CCCCC3)nc(NCc3ccccc3)c2C1` gave bCat KO growth 1.0*, HCT116 PTEN-null 1.4*, PTK2B oligo ant -0.81, Fibroblast inh 67, HUVEC prolif 384 11* and H69AR growth 86K 3.4*.
CCCC(=O)OCCNc1cc(SCCC(=O)OC)c2nonc2c1[N+](=O)[O-] was read as bCat KO growth 87 and HCT116 PTEN-null 95.
Screening COc1ccc(-c2cc(-c3ccccc3O)[nH]n2)cc1OC returned bCat KO growth 57, HCT116 PTEN-null 52, PTK2B oligo ant -1.4, Fibroblast inh 79, HUVEC prolif 384 52 and H69AR growth 86K 59.
Screening O=C(Nc1ccc(C(O)(C(F)(F)F)C(F)(F)F)cc1)c1ccc(Cl)c([N+](=O)[O-])c1 returned bCat KO growth 1.6* and HCT116 PTEN-null 1.8*.
For O=C(Nc1cccnc1)c1cc(-c2ccccc2)on1 the results were bCat KO growth 89, HCT116 PTEN-null 93, PTK2B oligo ant 1.1, Fibroblast inh 100, HUVEC prolif 384 105 and H69AR growth 86K 103.
COC(=O)[C@@]1(Cc2ccc(F)cc2)[C@H]2c3cc(C(=O)N4CCCC4)n(CCc4c[nH]c5ccc(OC)cc45)c3C[C@H]2CN1C(=O)c1ccccc1 was read as bCat KO growth 54 and HCT116 PTEN-null 44.
CC(NC(=O)N(Cc1ccccc1)Cc1ccc2c(c1)OCO2)(C(F)(F)F)C(F)(F)F was read as bCat KO growth 95, HCT116 PTEN-null 88, PTK2B oligo ant 0.87, Fibroblast inh 95, HUVEC prolif 384 102 and H69AR growth 86K 74.
`COc1cc2c(=O)n(Cc3ccco3)c(=O)n(CC(=O)c3ccc(Br)cc3)c2cc1OC` gave bCat KO growth 29, HCT116 PTEN-null 9, PTK2B oligo ant -1.4, Fibroblast inh 80, HUVEC prolif 384 73 and H69AR growth 86K 17*.
Cc1ccc(-c2nc(C(=O)NC3CCCCCC3)no2)cc1 was read as Fibroblast inh 108, HUVEC prolif 384 110 and H69AR growth 86K 88.
For C/C(Cl)=C/Cn1c(SCC(C)C)nc2c1c(=O)[nH]c(=O)n2C the results were PTK2B oligo ant 1.8, Fibroblast inh 57, HUVEC prolif 384 77 and H69AR growth 86K 35*.
